Converted amounts (≈) assume the structure as drawn.
Tests used:
Assay type in all cases: functional
Staphylococcus aureus [1] = assay: Antimicrobial activity against SCCmec type II vancomycin-intermediate Staphylococcus aureus isolate 4sy32 by agar dilution method
How it was run: (§1)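 Agar-dilution MICs were measured on a subset of 200 blood MRSA isolates from China. Agents: oxacillin, rifampin, gentamicin, levofloxacin, erythromycin, vancomycin, teicoplanin, tigecycline, ceftobiprole and linezolid. Phenotype came from the PAP-AUC ratio of each isolate to S. aureus Mu3 (VSSA <0.9; hVISA 0.9 to 1.3; VISA ≥1.3), read on BHI agar with 0 to 8.0 mg/liter vancomycin after 48 h at 35°C.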

Staphylococcus aureus [2] = assay: Antimicrobial activity against SCCmec type II vancomycin-intermediate Staphylococcus aureus isolate 4sy39 by agar dilution method; how it was run: as §1
Staphylococcus aureus [3] = assay: Antimicrobial activity against heterogeneous vancomycin-intermediate Staphylococcus aureus by agar dilution method; how it was run: as §1
Staphylococcus aureus [4] = assay: Antimicrobial activity against vancomycin-intermediate Staphylococcus aureus by agar dilution method; how it was run: as §1
Staphylococcus aureus [5] = assay: Antimicrobial activity against heterogeneous vancomycin-intermediate Staphylococcus aureus assessed as intermediate isolates by agar dilution method
How it was run: (§2)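 MICs by agar dilution for all 200 MRSA blood isolates (oxacillin, rifampin, gentamicin, levofloxacin, erythromycin, vancomycin, teicoplanin, tigecycline, ceftobiprole, linezolid). Isolates were grouped by PAP-AUC ratio against S. aureus Mu3: below 0.9 VSSA, 0.9 to 1.3 hVISA, 1.3 or more VISA.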

Staphylococcus aureus [6] = assay: Antimicrobial activity against heterogeneous vancomycin-intermediate Staphylococcus aureus assessed as susceptible isolates by agar dilution method; how it was run: as §2
Staphylococcus aureus [7] = assay: Antimicrobial activity against heterogeneous vancomycin-intermediate Staphylococcus aureus assessed as growth inhibition at 0.25 times MIC; set-up: scale not given: the % may be the effect or the level left
Staphylococcus aureus [8] = assay: Antimicrobial activity against heterogeneous vancomycin-intermediate Staphylococcus aureus assessed as growth inhibition at 0.125 times MIC; set-up: scale not given: the % may be the effect or the level left
Staphylococcus aureus [9] = assay: Antimicrobial activity against vancomycin-susceptible Staphylococcus aureus by agar dilution method; how it was run: as §1
Staphylococcus aureus [10] = assay: Antimicrobial activity against heterogeneous vancomycin-susceptible Staphylococcus aureus assessed as intermediate isolates by agar dilution method
Staphylococcus aureus [11] = assay: Antimicrobial activity against heterogeneous vancomycin-susceptible Staphylococcus aureus assessed as susceptible isolates by agar dilution method; how it was run: as §2
Staphylococcus aureus [12] = assay: Antimicrobial activity against heterogeneous vancomycin-intermediate Staphylococcus aureus assessed as growth inhibition at 0.5 times MIC; set-up: scale not given: the % may be the effect or the level left
Staphylococcus aureus [13] = assay: Antimicrobial activity against heterogeneous vancomycin-intermediate Staphylococcus aureus assessed as growth inhibition at MIC; set-up: scale not given: the % may be the effect or the level left
Staphylococcus aureus [14] = assay: Antimicrobial activity against heterogeneous vancomycin-intermediate Staphylococcus aureus assessed as growth inhibition at 2 times MIC; set-up: scale not given: the % may be the effect or the level left
Staphylococcus aureus [15] = assay: Antimicrobial activity against heterogeneous vancomycin-intermediate Staphylococcus aureus assessed as growth inhibition at 4 times MIC; set-up: scale not given: the % may be the effect or the level left
Staphylococcus aureus [16] = assay: Antimicrobial activity against heterogeneous vancomycin-intermediate Staphylococcus aureus assessed as growth inhibition at 16 times MIC; set-up: scale not given: the % may be the effect or the level left
Staphylococcus aureus [17] = assay: Antimicrobial activity against vancomycin-susceptible Staphylococcus aureus assessed as growth inhibition at 0.125 times MIC; set-up: scale not given: the % may be the effect or the level left
Staphylococcus aureus [18] = assay: Antimicrobial activity against vancomycin-susceptible Staphylococcus aureus assessed as growth inhibition at 0.25 times MIC; set-up: scale not given: the % may be the effect or the level left
Staphylococcus aureus [19] = assay: Antimicrobial activity against vancomycin-susceptible Staphylococcus aureus assessed as growth inhibition at 0.5 times MIC; set-up: scale not given: the % may be the effect or the level left
Staphylococcus aureus [20] = assay: Antimicrobial activity against vancomycin-susceptible Staphylococcus aureus assessed as growth inhibition at MIC; set-up: scale not given: the % may be the effect or the level left
Staphylococcus aureus [21] = assay: Antimicrobial activity against vancomycin-susceptible Staphylococcus aureus assessed as growth inhibition at 2 times MIC; set-up: scale not given: the % may be the effect or the level left
Staphylococcus aureus [22] = assay: Antimicrobial activity against vancomycin-susceptible Staphylococcus aureus assessed as growth inhibition at 4 times MIC; set-up: scale not given: the % may be the effect or the level left
Staphylococcus aureus [23] = assay: Antimicrobial activity against vancomycin-susceptible Staphylococcus aureus assessed as growth inhibition at 16 times MIC; set-up: scale not given: the % may be the effect or the level left
Staphylococcus aureus [24] = assay: Antimicrobial activity against SCCmec type III vancomycin-intermediate Staphylococcus aureus isolate 5zjsau3 by agar dilution method; how it was run: as §1
Staphylococcus aureus [25] = assay: Antimicrobial activity against SCCmec type II vancomycin-intermediate Staphylococcus aureus isolate sh06024 by agar dilution method; how it was run: as §1
Staphylococcus aureus [26] = assay: Antimicrobial activity against SCCmec type III vancomycin-intermediate Staphylococcus aureus isolate gz06040 by agar dilution method; how it was run: as §1
Staphylococcus aureus [27] = assay: Antimicrobial activity against SCCmec type III vancomycin-intermediate Staphylococcus aureus isolate gz06051 by agar dilution method; how it was run: as §1
Staphylococcus aureus [28] = assay: Antimicrobial activity against SCCmec type II vancomycin-intermediate Staphylococcus aureus isolate 6zjsau7 by agar dilution method; how it was run: as §1
Staphylococcus aureus [29] = assay: Antimicrobial activity against SCCmec type III vancomycin-intermediate Staphylococcus aureus isolate bd4768 by agar dilution method; how it was run: as §1
Staphylococcus aureus [30] = assay: Antimicrobial activity against SCCmec type II vancomycin-intermediate Staphylococcus aureus isolate b2k4781 by agar dilution method; how it was run: as §1
Staphylococcus aureus [31] = assay: Antimicrobial activity against SCCmec type III vancomycin-intermediate Staphylococcus aureus isolate b3k2345 by agar dilution method; how it was run: as §1
Staphylococcus aureus [32] = assay: Antimicrobial activity against SCCmec type III vancomycin-intermediate Staphylococcus aureus isolate b2k3421 by agar dilution method; how it was run: as §1
Staphylococcus aureus [33] = assay: Antimicrobial activity against SCCmec type III vancomycin-intermediate Staphylococcus aureus isolate b3k5923 by agar dilution method; how it was run: as §1
Staphylococcus aureus [34] = assay: Antimicrobial activity against SCCmec type III vancomycin-intermediate Staphylococcus aureus isolate b4k6307 by agar dilution method; how it was run: as §1
Staphylococcus aureus [35] = assay: Antimicrobial activity against SCCmec type III vancomycin-intermediate Staphylococcus aureus isolate b5k3529 by agar dilution method; how it was run: as §1
Staphylococcus aureus [36] = assay: Antimicrobial activity against SCCmec type III vancomycin-intermediate Staphylococcus aureus isolate b5k3578 by agar dilution method; how it was run: as §1
Staphylococcus aureus [37] = assay: Antimicrobial activity against SCCmec type III vancomycin-intermediate Staphylococcus aureus isolate b6k1642 by agar dilution method; how it was run: as §1
Staphylococcus aureus [38] = assay: Antimicrobial activity against SCCmec type III vancomycin-intermediate Staphylococcus aureus isolate b6k7974 by agar dilution method; how it was run: as §1
Staphylococcus aureus [39] = assay: Antimicrobial activity against SCCmec type IV vancomycin-intermediate Staphylococcus aureus isolate 06b41 by agar dilution method; how it was run: as §1
Staphylococcus aureus [40] = assay: Antimicrobial activity against SCCmec type III vancomycin-intermediate Staphylococcus aureus isolate 13b16 by agar dilution method; how it was run: as §1
Staphylococcus aureus [41] = assay: Antimicrobial activity against SCCmec type III vancomycin-intermediate Staphylococcus aureus isolate 11b091 by agar dilution method; how it was run: as §1
Staphylococcus aureus [42] = assay: Antimicrobial activity against SCCmec type II vancomycin-intermediate Staphylococcus aureus isolate 07b63 by agar dilution method; how it was run: as §1
Staphylococcus aureus [43] = assay: Antimicrobial activity against SCCmec type III vancomycin-intermediate Staphylococcus aureus isolate 15b52 by agar dilution method; how it was run: as §1
Staphylococcus aureus [44] = assay: Antimicrobial activity against SCCmec type III vancomycin-intermediate Staphylococcus aureus isolate zj07028 by agar dilution method; how it was run: as §1
Staphylococcus aureus [45] = assay: Antimicrobial activity against SCCmec type III vancomycin-intermediate Staphylococcus aureus isolate sh07043 by agar dilution method; how it was run: as §1
Staphylococcus aureus [46] = assay: Antimicrobial activity against SCCmec type III vancomycin-intermediate Staphylococcus aureus isolate xa07029 by agar dilution method; how it was run: as §1
Staphylococcus aureus [47] = assay: Antimicrobial activity against SCCmec type III vancomycin-intermediate Staphylococcus aureus isolate gz07030 by agar dilution method; how it was run: as §1
Staphylococcus aureus [48] = assay: Antimicrobial activity against SCCmec type III vancomycin-intermediate Staphylococcus aureus isolate gs07022 by agar dilution method; how it was run: as §1

## Nc1nc(/C(=N/O)C(=O)N[C@@H]2C(=O)N3C(C(=O)O)=C(/C=C4\CCN([C@@H]5CCNC5)C4=O)CS[C@H]23)ns1 [CEFTOBIPROLE]
Staphylococcus aureus [1]
  MIC: 0.5 µg/mL (≈ 0.935 µM)
Staphylococcus aureus [2]
  MIC: 0.5 µg/mL (≈ 0.935 µM)
Staphylococcus aureus [3]
  MIC50: 2 µg/mL (≈ 3.74 µM)
  MIC90: 2 µg/mL (≈ 3.74 µM)
Staphylococcus aureus [4]
  MIC: 0.5 µg/mL (≈ 0.935 µM)
Staphylococcus aureus [5]
  Activity: 0%
Staphylococcus aureus [6]
  Activity: 100%
Staphylococcus aureus [7]
  Activity: 0%
Staphylococcus aureus [8]
  Activity: 0%
Staphylococcus aureus [9]
  MIC50: 2 µg/mL (≈ 3.74 µM)
  MIC90: 2 µg/mL (≈ 3.74 µM)
Staphylococcus aureus [10]
  Activity: 0%
Staphylococcus aureus [11]
  Activity: 100%
Staphylococcus aureus [12]
  Activity: 11.1%
Staphylococcus aureus [13]
  Activity: 33.3%
Staphylococcus aureus [14]
  Activity: 96.3%
Staphylococcus aureus [15]
  Activity: 100%
Staphylococcus aureus [16]
  Activity: 100%
Staphylococcus aureus [17]
  Activity: 0%
Staphylococcus aureus [18]
  Activity: 2.31%
Staphylococcus aureus [19]
  Activity: 4.62%
Staphylococcus aureus [20]
  Activity: 27.2%
Staphylococcus aureus [21]
  Activity: 100%
Staphylococcus aureus [22]
  Activity: 100%
Staphylococcus aureus [23]
  Activity: 100%
Staphylococcus aureus [24]
  MIC: 0.5 µg/mL (≈ 0.935 µM)
Staphylococcus aureus [25]
  MIC: 2 µg/mL (≈ 3.74 µM)
Staphylococcus aureus [26]
  MIC: 1 µg/mL (≈ 1.87 µM)
Staphylococcus aureus [27]
  MIC: 2 µg/mL (≈ 3.74 µM)
Staphylococcus aureus [28]
  MIC: 4 µg/mL (≈ 7.48 µM)
Staphylococcus aureus [29]
  MIC: 2 µg/mL (≈ 3.74 µM)
Staphylococcus aureus [30]
  MIC: 2 µg/mL (≈ 3.74 µM)
Staphylococcus aureus [31]
  MIC: 2 µg/mL (≈ 3.74 µM)
Staphylococcus aureus [32]
  MIC: 2 µg/mL (≈ 3.74 µM)
Staphylococcus aureus [33]
  MIC: 2 µg/mL (≈ 3.74 µM)
Staphylococcus aureus [34]
  MIC: 1 µg/mL (≈ 1.87 µM)
Staphylococcus aureus [35]
  MIC: 2 µg/mL (≈ 3.74 µM)
Staphylococcus aureus [36]
  MIC: 2 µg/mL (≈ 3.74 µM)
Staphylococcus aureus [37]
  MIC: 2 µg/mL (≈ 3.74 µM)
Staphylococcus aureus [38]
  MIC: 2 µg/mL (≈ 3.74 µM)
Staphylococcus aureus [39]
  MIC: 1 µg/mL (≈ 1.87 µM)
Staphylococcus aureus [40]
  MIC: 1 µg/mL (≈ 1.87 µM)
Staphylococcus aureus [41]
  MIC: 2 µg/mL (≈ 3.74 µM)
Staphylococcus aureus [42]
  MIC: 1 µg/mL (≈ 1.87 µM)
Staphylococcus aureus [43]
  MIC: 2 µg/mL (≈ 3.74 µM)
Staphylococcus aureus [44]
  MIC: 2 µg/mL (≈ 3.74 µM)
Staphylococcus aureus [45]
  MIC: 2 µg/mL (≈ 3.74 µM)
Staphylococcus aureus [46]
  MIC: 2 µg/mL (≈ 3.74 µM)
Staphylococcus aureus [47]
  MIC: 2 µg/mL (≈ 3.74 µM)
Staphylococcus aureus [48]
  MIC: 1 µg/mL (≈ 1.87 µM)
